Our source for the IC50, CC50 and selectivity ratio values is ChEMBL document CHEMBL4765283, “Design, synthesis, in vitro and in silico studies of novel 4-oxoquinoline ribonucleoside derivatives as HIV-1 reverse transcriptase inhibitors” (Eur J Med Chem, 2020).

What is called IC50 is the midpoint of a concentration-inhibition curve. As a reminder, the CC50 is the concentration that lowers cell viability or growth by half.

The nature of series [1]: Inhibition of recombinant HIV1 HXB2 reverse transcriptase RDDP activity assessed as reduction in biotin/digoxin-dU incorporation into polirA-oligodU template primer measured after 30 mins by ELISA. Also on record: species or system HIV-1 M:B_HXB2R. A digest of the protocol: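 Purified recombinant HIV-1 RT (HXB2 clone), 3 U, incubated with compounds over a concentration range and poly(rA)-oligo(dU). Biotin- and digoxin-labelled dU (equimolar) incorporated at 37 °C for 30 min, stopped with 0.5 M EDTA. Product captured on streptavidin-coated plates and detected with peroxidase-tagged anti-digoxin antibody. Absorbance read at 570 nm against 690 nm reference. IC50 from linear regression of dose-response curves.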

The nature of series [2]: Cytotoxicity against human PBMC assessed as reduction in cell viability after 72 hrs by XTT assay. In kind it is tissue-based. A digest of the protocol:
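Primary human PBMCs, 2×10^4 cells/well, exposed to compounds at several concentrations for 72 h. XTT (5 mg/mL) with 0.01 % PMS in DMEM then added for 4 h at 37 °C. Absorbance read at 492 and 620 nm. CC50 obtained by linear regression of dose-response curves.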
For orientation: Tetrazolium assays rely on reduction of a dye to a coloured formazan, in cell work by metabolically active cells.

Series [3] in a line: Protection index, ratio of azidothymidine CC50 to test compound CC50 for human PBMC. In kind it is ADME, tissue-based. The note with it: read-out: PI.
Series [4] has as its system HIV1 HXB2 reverse transcriptase RDDP activity. Briefly: Selectivity index, ratio of CC50 for human PBMC to IC50 for inhibition of recombinant HIV1 HXB2 reverse transcriptase RDDP activity. In kind it is toxicity. The note with it: read-out: Ratio CC50/IC50.

A value given as a limit tells only on which side of the number the result lay.

Regarding `O=C(Nc1ccc(Cl)cc1)c1cn([C@@H]2O[C@H](CO)[C@@H](O)[C@H]2O)c2ccc(Cl)cc2c1=O`, the half-maximal inhibitory concentration (IC50) in series [1] is 8 µM. Further, in series [2], the cytotoxic concentration (CC50) at 72 h is greater than 1000 µM. Besides, in series [3], the selectivity ratio was greater than 10.

Regarding `Cc1ccc2c(c1)c(=O)c(C(=O)NCc1ccc(Cl)cc1)cn2[C@@H]1O[C@H](COC(=O)c2ccccc2)[C@@H](OC(=O)c2ccccc2)[C@H]1OC(=O)c1ccccc1`, the half-maximal inhibitory concentration (IC50) in series [1] is 1.6 µM. For the same molecule, in series [2], the CC50 at 72 h worked out at 1390 µM. The selectivity ratio in series [4] was 830; in series [3], greater than 10.

Regarding `O=C(Nc1ccccc1)c1cn([C@@H]2O[C@H](CO)[C@@H](O)[C@H]2O)c2ccc(Cl)cc2c1=O`, in series [1], the half-maximal inhibitory concentration (IC50) amounted to 2.6 µM. In addition, in series [2], the CC50 at 72 h is greater than 1000 µM. Moreover, the selectivity ratio in series [3] was greater than 10.

Consider `COc1ccc(NC(=O)c2cn([C@@H]3O[C@H](COC(=O)c4ccccc4)[C@@H](OC(=O)c4ccccc4)[C@H]3OC(=O)c3ccccc3)c3ccc(Cl)cc3c2=O)cc1`, for which the IC50 in series [1] turned out to be 6.8 µM. Further, the cytotoxic concentration (CC50) at 72 h in series [2] was greater than 1000 µM. Also, in series [3], the selectivity ratio is greater than 10.

With `Cc1ccc2c(c1)c(=O)c(C(=O)NCc1ccc(Cl)cc1)cn2[C@@H]1O[C@H](CO)[C@@H](O)[C@H]1O`, the 50% inhibitory concentration (IC50) in series [1] was determined as 4.3 µM. In series [2], the cytotoxic concentration (CC50) at 72 h was greater than 1000 µM. Further, the selectivity ratio in series [3] is greater than 10.

As to `O=C(OC[C@H]1O[C@@H](n2cc(C(=O)NCc3ccc(Cl)cc3)c(=O)c3cc(F)ccc32)[C@H](OC(=O)c2ccccc2)[C@@H]1OC(=O)c1ccccc1)c1ccccc1`, in series [1], the IC50 came out at 2.8 µM. Further, in series [2], the CC50 at 72 h is greater than 1000 µM. The selectivity ratio in series [3] is greater than 10.

In the case of `O=C(OC[C@H]1O[C@@H](n2cc(C(=O)Nc3ccc(Cl)cc3)c(=O)c3cc(Cl)ccc32)[C@H](OC(=O)c2ccccc2)[C@@H]1OC(=O)c1ccccc1)c1ccccc1`, in series [1], the IC50 amounted to 9.9 µM. Moreover, the 50% cytotoxic concentration (CC50) at 72 h in series [2] was greater than 1000 µM. Moreover, the selectivity ratio in series [3] was greater than 10.

For `O=C(OC[C@H]1O[C@@H](n2cc(C(=O)NC3CCCCC3)c(=O)c3cc(Cl)ccc32)[C@H](OC(=O)c2ccccc2)[C@@H]1OC(=O)c1ccccc1)c1ccccc1`, the IC50 in series [1] was found to be 8.6 µM. In series [2], the CC50 at 72 h was greater than 1000 µM. The selectivity ratio in series [3] is greater than 10.

Turning to `O=C(NCc1ccc(Cl)cc1)c1cn([C@@H]2O[C@H](CO)[C@@H](O)[C@H]2O)c2ccc(Cl)cc2c1=O`, in series [1], the concentration for half-maximal inhibition (IC50) came out at 18.4 µM. The 50% cytotoxic concentration (CC50) at 72 h in series [2] was greater than 1000 µM. In addition, the selectivity ratio in series [3] was greater than 10.

As to `O=C(OC[C@H]1O[C@@H](n2cc(C(=O)NCc3ccc(Cl)cc3)c(=O)c3ccccc32)[C@H](OC(=O)c2ccccc2)[C@@H]1OC(=O)c1ccccc1)c1ccccc1`, in series [1], the half-maximal inhibitory concentration (IC50) worked out at 1.4 µM. Further, the CC50 at 72 h in series [2] is 1490 µM. Moreover, the selectivity ratio in series [4] was 998; in series [3] it was greater than 10.

Take `O=C(Nc1ccc(F)cc1)c1cn([C@@H]2O[C@H](CO)[C@@H](O)[C@H]2O)c2ccc(Cl)cc2c1=O`: the IC50 in series [1] was 5.8 µM. The CC50 at 72 h in series [2] is greater than 1000 µM. Moreover, the selectivity ratio in series [3] is greater than 10.

Regarding `COc1ccc(NC(=O)c2cn([C@@H]3O[C@H](CO)[C@@H](O)[C@H]3O)c3ccc(Cl)cc3c2=O)cc1`, the concentration for half-maximal inhibition (IC50) in series [1] worked out at 3.4 µM. Besides, in series [2], the CC50 at 72 h was greater than 1000 µM. Besides, in series [3], the selectivity ratio is greater than 10.

In the case of `O=C(NCc1ccc(Cl)cc1)c1cn([C@@H]2O[C@H](CO)[C@@H](O)[C@H]2O)c2ccc(C(F)(F)F)cc2c1=O`, in series [1], the half-inhibitory concentration (IC50) stood at 3.9 µM. The CC50 at 72 h in series [2] was greater than 1000 µM. Also, in series [3], the selectivity ratio was greater than 10.

As for `O=C(OC[C@H]1O[C@@H](n2cc(C(=O)NCc3ccc(Cl)cc3)c(=O)c3cc(C(F)(F)F)ccc32)[C@H](OC(=O)c2ccccc2)[C@@H]1OC(=O)c1ccccc1)c1ccccc1`, the half-inhibitory concentration (IC50) in series [1] turned out to be 2.9 µM. The CC50 at 72 h in series [2] was greater than 1000 µM. In addition, the selectivity ratio in series [3] was greater than 10.

In the case of `O=C(NCc1ccc(Cl)cc1)c1cn([C@@H]2O[C@H](CO)[C@@H](O)[C@H]2O)c2ccc(F)cc2c1=O`, the concentration for half-maximal inhibition (IC50) in series [1] worked out at 3.9 µM. Further, the CC50 at 72 h in series [2] is greater than 1000 µM. For the same molecule, in series [3], the selectivity ratio is greater than 10.

On to `O=C(OC[C@H]1O[C@@H](n2cc(C(=O)Nc3ccccc3)c(=O)c3cc(Cl)ccc32)[C@H](OC(=O)c2ccccc2)[C@@H]1OC(=O)c1ccccc1)c1ccccc1`, for which the 50% inhibitory concentration (IC50) in series [1] was 19.5 µM. Also, the 50% cytotoxic concentration (CC50) at 72 h in series [2] is greater than 1000 µM. Moreover, the selectivity ratio in series [3] was greater than 10.

On to `O=C(NCc1ccc(Cl)cc1)c1cn([C@@H]2O[C@H](CO)[C@@H](O)[C@H]2O)c2ccccc2c1=O`, for which the IC50 in series [1] was 29.2 µM. The CC50 at 72 h in series [2] was greater than 1000 µM. The selectivity ratio in series [3] was greater than 10.

Turning to `O=C(NC1CCCCC1)c1cn([C@@H]2O[C@H](CO)[C@@H](O)[C@H]2O)c2ccc(Cl)cc2c1=O`, the IC50 in series [1] turned out to be 22.4 µM. Moreover, in series [2], the CC50 at 72 h is greater than 1000 µM. Further, in series [3], the selectivity ratio was greater than 10.

For `O=C(OC[C@H]1O[C@@H](n2cc(C(=O)NCc3ccc(Cl)cc3)c(=O)c3cc(Cl)ccc32)[C@H](OC(=O)c2ccccc2)[C@@H]1OC(=O)c1ccccc1)c1ccccc1`, the IC50 in series [1] came to 8.8 µM. In addition, the CC50 at 72 h in series [2] was greater than 1000 µM. The selectivity ratio in series [3] was greater than 10.

In the case of `Cc1cn([C@H]2C[C@H](N=[N+]=[N-])[C@@H](CO)O2)c(=O)[nH]c1=O` [ZIDOVUDINE], in series [1], the IC50 amounted to 0.05 µM. Besides, in series [2], the CC50 at 72 h is 126 µM.

Turning to `O=C(OC[C@H]1O[C@@H](n2cc(C(=O)Nc3ccc(F)cc3)c(=O)c3cc(Cl)ccc32)[C@H](OC(=O)c2ccccc2)[C@@H]1OC(=O)c1ccccc1)c1ccccc1`, the half-maximal inhibitory concentration (IC50) in series [1] worked out at 7.3 µM. The CC50 at 72 h in series [2] is greater than 1000 µM. Also, in series [3], the selectivity ratio is greater than 10.

Regarding `Cc1ccc(NC(=O)c2cn([C@@H]3O[C@H](COC(=O)c4ccccc4)[C@@H](OC(=O)c4ccccc4)[C@H]3OC(=O)c3ccccc3)c3ccc(Cl)cc3c2=O)cc1`, the IC50 in series [1] was determined as 16.6 µM. In series [2], the CC50 at 72 h was greater than 1000 µM. Also, in series [3], the selectivity ratio is greater than 10.
